M4 PAM: human M4 muscarinic receptor positive allosteric modulators, primary screen, CHO-K1 cells, Fluo-8 calcium fluorescence. Muscarinic acetylcholine receptor M4 (Homo sapiens), P08173. CHO-K1 hM4/Gqi5, ACh EC20; 0% = ACh EC20, 100% = maximal ACh. activation, % at 3 µM. 0.4% of 360,000 active. AID 624126, 2012;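 active = activation above its plate's cutoff, the mean activation of sample wells plus 3 SD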
Target sequence (P08173 whole entry, looked up): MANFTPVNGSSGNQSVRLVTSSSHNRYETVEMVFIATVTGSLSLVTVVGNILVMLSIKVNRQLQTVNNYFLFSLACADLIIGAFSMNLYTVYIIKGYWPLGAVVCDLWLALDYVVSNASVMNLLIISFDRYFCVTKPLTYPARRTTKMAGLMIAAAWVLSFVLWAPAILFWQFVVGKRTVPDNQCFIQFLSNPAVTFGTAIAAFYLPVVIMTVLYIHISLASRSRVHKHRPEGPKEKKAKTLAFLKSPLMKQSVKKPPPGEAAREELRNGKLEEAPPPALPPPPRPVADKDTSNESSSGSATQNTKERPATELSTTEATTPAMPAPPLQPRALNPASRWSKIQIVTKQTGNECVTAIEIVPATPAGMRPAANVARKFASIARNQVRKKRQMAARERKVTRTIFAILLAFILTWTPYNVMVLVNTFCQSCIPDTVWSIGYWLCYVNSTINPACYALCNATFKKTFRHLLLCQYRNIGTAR
M4 ag: human M4 muscarinic receptor agonists, primary screen, CHO-K1 cells, Fluo-8 calcium fluorescence | CHO-K1 hM4/Gqi5; vehicle 0%, full acetylcholine response 100% | Muscarinic acetylcholine receptor M4 (Homo sapiens), P08173 | 0.14% of 360,000 active | AID 624127, 2012 | activation, % at 3 µM;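 active = activation above the run mean over all test wells plus 3 SD, cut at about 32% in these data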;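 note: peak over basal fluorescence ratio per well then scaled between controls; 0% = DMSO wells and 100% = acetylcholine at EC100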
TAAR1 antag: human TAAR1 antagonists, primary screen, Fluo-8 calcium fluorescence, CHO RD-HGA16 cells | Trace amine-associated receptor 1 (Homo sapiens), Q96RJ0 | antagonist | inhibition, % at 3 µM | 1.5% of 360,000 active;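 active = inhibition above a per-plate cutoff, the mean inhibition of test compounds on that plate plus 3 SD, cut at about 49% in these data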;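 note: 0% = DMSO plus EC80 beta-PEA response and 100% = DMSO alone without agonist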
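Test system – hTAAR1-expressing CHO RD-HGA16 cells, Gα16-coupled · Reagent – β-PEA at EC80 concentration, post-compound challenge · Compound dosing – 3 µM, single point · Timing – 140 s kinetic read after compound, 140 s after agonist · Detection – Fluo-8 intracellular calcium dye fluorescence, real-time kinetic reads · Control set – DMSO and EC80 PEA controls · Repeats – n of 1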
M4 antag: human M4 muscarinic receptor antagonists, primary screen, CHO cells, Fluo-8 calcium fluorescence. Muscarinic acetylcholine receptor M4 (Homo sapiens), P08173. CHO-hM4 cells, ACh EC80. inhibition, % at 3 µM. 0.73% of 360,000 active. AID 624125, 2012;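 active = inhibition above its plate's cutoff, the mean inhibition of sample wells plus 3 SD, cut at about 27% in these data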;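 note: 0% = acetylcholine EC80 with DMSO and 100% = DMSO without agonist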
TAAR1 agonist: human TAAR1 agonists, primary screen, Fluo-8 calcium fluorescence, CHO RD-HGA16 cells; Trace amine-associated receptor 1 (Homo sapiens), Q96RJ0; vehicle wells 0%, saturating PEA agonist 100%; activation, % at 3 µM; 0.99% of 360,000 active; AID 624467, 2012;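 active = activation above the mean activation of all test compounds in the run plus 3 SD, cut at about 38% in these data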
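Test system: RD-HGA16 (CHO) cells co-expressing Gα16 and hTAAR1 / Benchmarks: DMSO vehicle as 0%, PEA at EC100 as 100% / Repeats: no replicates (n 1) / Measure: % activation from peak over basal fluorescence ratio, DMSO-to-PEA scaled / Timing: 17-24 h plating, Fluo-8 75 min 37 °C, 30 min RT / Technique: kinetic Fluo-8 calcium fluorescence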
TAAR1 ag confirm: human TAAR1 agonists, retest of hits, confirmation, Fluo-8 calcium fluorescence, CHO RD-HGA16 cells. shares compounds with TAAR1 agonist. scaled: DMSO 0%, maximal phenethylamine 100%. activation, % at 3 µM. 82% of 2,400 active. AID 651783, 2012;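 active = activation above a cutoff set at the run's mean compound activation plus 3 SD, cut at about 39% in these data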
Ga16 nonsel ag: nonselective calcium mobilization agonists, CHO-Ga16 cells, counter-screen for hTAAR1 agonist project, cell-based, fluorescence, CHO-Ga16 parental line | activation, % at 3 µM | 50% of 2,400 active | Fluo-8 calcium fluorescence; normalized to maximal ATP response, DMSO zero | shares compounds with TAAR1 agonist;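 active = activation above the run cutoff, the mean activation over all tested wells plus 3 SD, cut at about 12% in these data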;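 note: 0% = DMSO wells and 100% = maximal ATP response on the peak over basal ratio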
TAAR1 desensitize: TAAR1 desensitization by agonist hits, confirmation, counter-screen for TAAR1 agonist project, cell-based, fluorescence, tachyphylaxis; shares compounds with TAAR1 agonist; CHO RD-HGA16 hTAAR1, Fluo-8 calcium, beta-PEA response inhibition; inhibition, % at 3 µM; 46% of 2,400 active; AID 651951, 2012;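 active = inhibition above the run cutoff, the mean inhibition of all test compounds plus 3 SD, cut at about 49% in these data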;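 note: beta-PEA stimulus applied at its EC80; loss of beta-PEA calcium signal after compound pretreatment read as receptor desensitization; 0% = DMSO with beta-PEA at EC80 and 100% = DMSO alone without agonist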
Ga16 nonsel ant: inhibition of ATP-evoked calcium response in CHO-Ga16 cells, counter-screen for TAAR1 agonist project, cell-based, fluorescence; shares compounds with TAAR1 agonist; CHO-Ga16 ATP-induced calcium, Fluo-8 fluorescence; inhibition, % at 3 µM; 39% of 2,400 active;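 active = inhibition above the plate's mean compound inhibition plus 3 SD, computed per plate, cut at about 22% in these data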;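 note: 0% = EC80 ATP with DMSO and 100% = DMSO wells without ATP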
* = called active by the depositor; x = no result shown. The list is not random: actives were taken first. Their share in the collection is about 3%.

SMILES | M4 PAM | M4 ag | TAAR1 antag | M4 antag | TAAR1 agonist | TAAR1 ag confirm | Ga16 nonsel ag | TAAR1 desensitize | Ga16 nonsel ant
CCCCOc1ccc(C(=O)Nc2ccc(N3CCN(C)CC3)cc2)cc1 | -2 | 1 | 23 | -9 | 48* | 68* | 3 | 68* | 18
CCCCNS(=O)(=O)c1ccc(NC(=O)Cc2ccccc2[N+](=O)[O-])cc1 | 1 | 4 | 1 | 0 | 9 | x | x | x | x
COc1cccc(N=C(N)N)c1 | 10 | 1 | 53* | -9 | 67* | 83* | 2 | 75* | 5
Clc1ccc(-c2nc3ccncc3[nH]2)cc1 | 2 | 0 | 19 | -1 | 49* | 72* | -1 | 40 | 8
Cc1cc(C)n(-c2nc3ccccc3nc2NCCc2ccccc2)n1 | -4 | -2 | -8 | 2 | 61* | 36 | 1 | 3 | 3
CCCCCCCCCCC(C(=O)O)C1(C(=O)O)CCC(=O)O1 (stereo unspecified) | 3 | 0 | 0 | 5 | 1 | x | x | x | x
O=C(NC1CCCC1)c1cc(-c2ccc(Cl)c(Cl)c2)on1 | 2 | 2 | -2 | -10 | 1 | x | x | x | x
CC(=O)c1sc2nc(-c3cccs3)cc(C(F)(F)F)c2c1N | -9 | 3 | 64* | 21 | 72* | 65* | 84* | 64* | 70*
Cc1ccc(C(=O)c2cnc3ccccc3c2-c2ccccc2)cc1 | -10 | -2 | 37 | 4 | 11 | x | x | x | x
CCOc1cccc(-c2c(C(=O)N/N=C/c3ccc(Br)cc3)nnn2-c2nonc2N)c1 | 15 | 9 | 37 | -1 | 102* | 97* | 82* | 58* | 48*
COc1ccc(NC(=O)COC(=O)c2c3c(nc4ccccc24)CCCC3)cc1 | -10 | 9 | 48 | 14 | 16 | x | x | x | x
NCCOc1ccc(C23CC4CC(CC(C4)C2)C3)cc1 | 2 | 16 | 16 | 17 | 81* | 94* | 60* | 81* | 76*
COc1cc(-c2c(C#N)c(N)nc3c2CCCC3)ccc1O | -3 | 2 | -5 | 0 | 7 | x | x | x | x
COc1cccc(-c2c(C(=O)N/N=C/c3ccsc3)nnn2-c2nonc2N)c1 | -4 | 4 | 32 | -4 | 129* | 145* | 106* | 72* | 29*
CCCS(=O)(=O)NC(=O)C1(C)CCCN(C(=O)c2cncc(Br)c2)C1 (stereo unspecified) | 0 | 0 | x | -2 | x | x | x | x | x
CCc1c(Cc2ccccc2)ncn1CCc1ccccc1OC | x | x | -1 | x | 52* | 75* | 2 | 21 | 10
Nc1nonc1-n1nnc(C(=O)N/N=C/c2ccco2)c1-c1ccccc1 | -4 | 3 | -6 | 0 | 100* | 72* | 47* | 12 | 0
Cc1ccc(-n2cc(CN3CCC(CO)(Cc4ccccc4)CC3)cn2)cc1 | x | x | 19 | x | 5 | x | x | x | x
Nc1ncnc2c1ncn2CCNCCc1ccccc1 | 1 | 0 | -16 | -1 | 46* | 64* | 0 | 2 | 0
O=C(C(=O)N1CCC(CNS(=O)(=O)c2ccccc2)CC1)c1cc2ccccc2o1 | x | x | -25 | x | 4 | x | x | x | x
CNc1cc(-c2ccc(O)cc2C)ncn1 | 2 | 2 | 4 | -1 | 1 | x | x | x | x
Cc1cccc(NC2(C(=O)O)CCCC2)c1 | 7 | 1 | -22 | -21 | 1 | x | x | x | x
C[C@H](O)[C@@H]1C(=O)N2CCc3ccc(-c4cccc(F)c4)cc3[C@@H]2C[C@@H]1N(C)C(=O)Nc1ccccc1 | 8 | 3 | 1 | -11 | 1 | x | x | x | x
C=CCN1CN(Cc2ccco2)CNC1=S | -3 | 0 | -2 | 18 | 1 | x | x | x | x
O=C(Nc1nc(-c2cc3ccccc3o2)cs1)c1ccc(S(=O)(=O)N2CCCC2)cc1 | 1 | 4 | 24 | -5 | 5 | x | x | x | x
SMILES | M4 PAM | M4 ag | TAAR1 antag | M4 antag | TAAR1 agonist | TAAR1 ag confirm | Ga16 nonsel ag | TAAR1 desensitize | Ga16 nonsel ant
COc1ccc(OC)c(C(=O)COC(=O)c2c(OC)cccc2OC)c1 | -4 | 4 | 1 | -1 | 5 | x | x | x | x
COc1ccc(S(=O)(=O)N2CCCC2CNC(=O)C(=O)NCCc2ccccc2)cc1 (stereo unspecified) | -9 | 21 | 97* | 7 | 92* | 87* | 10 | 87* | 30*
CCCNC(=O)C1(C)CCN(Cc2ccc(-c3ccccc3)o2)C1 (stereo unspecified) | 1 | 2 | -6 | -13 | -1 | x | x | x | x
O=C(c1cc(-c2cccs2)nc2ccccc12)N1CCN(S(=O)(=O)c2ccccc2)CC1 | -10 | 18 | 48 | 17 | 23 | x | x | x | x
Cc1cccc(NC(=O)N2CCc3ccccc3C2)c1C | 4 | 2 | 52* | -16 | 80* | 80* | 1 | 29 | -4
CC(=O)N1CC(C)Sc2ccc(S(=O)(=O)NCCc3ccc(C)cc3)cc21 (stereo unspecified) | -4 | 18 | -15 | -1 | 10 | x | x | x | x
COc1ccc2c(c1)[C@@]1(OCCC=C[C@H]1C)C(=O)N2Cc1ccc(Br)cc1 | x | x | 15 | x | 2 | x | x | x | x
CCCCC(=O)NC(=S)NNC(=O)c1ccc(Cl)cc1Cl | -2 | 3 | 49* | 8 | 106* | 131* | 110* | 79* | 55*
COc1ccc(NC(=O)c2cc(Br)c(Br)s2)cn1 | 7 | 12 | 29 | -5 | 71* | 49* | 42* | 36 | 11

Screening results: PubChem BioAssay, The Scripps Research Institute Molecular Screening Center
